Bioassay records: PubChem, NMMLSC
MEKK3 PB1 HTS – modulators of MEKK3-MEK5 PB1 binding, primary screen, biochemical, wildtype MEKK3, multiplex bead flow cytometry, Alexa488-MEK5 | binding response (% of control), % at 10 µM | bead-based flow cytometry, Alexa488-MEK5 binding to MEKK3; actives lie on both sides; 0 = blocked by unlabeled MEK5, 100 = vehicle | Mitogen-activated protein kinase kinase kinase 3 (Homo sapiens), Q99759 | actives 1.4% (n = 290,000);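 active = binding response more than 3 SD above or below the average of its plate-row segment, actives on both sides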;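 note: Alexa488 bead fluorescence after subtracting the streptavidin-only scavenger bead signal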
MEKK2wt PB1 HTS – modulators of MEK5 binding to wildtype MEKK2, primary screen, biochemical, multiplex bead flow cytometry, Alexa488-MEK5; Alexa488-MEK5 binding to MEKK2 WT; actives lie on both sides; Mitogen-activated protein kinase kinase kinase 2 (Homo sapiens), Q9Y2U5; AID 1531, 2009; actives 1.1% (n = 290,000); binding response (% of control), % at 10 µM; in the data active = binding response below about 67% or above about 130%
Arrestin-AP2 inh – inhibitors of beta-arrestin/AP2 binding, primary screen, biochemical, GPCR trafficking, flow cytometry. beta-arrestin 1 C-terminal peptide binding to AP2 beta2-adaptin appendage (human). FITC-arrestin peptide / GST-AP2 beads; AP2 beta2 appendage carries R879A mutation. inhibition, % at 10 µM. actives 0.31% (n = 340,000). AID 504490, 2011;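 active = inhibition above a set limit, near 3 SD of compounds lacking own fluorescence, cut at about 54% in these data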;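 note: plate controls were DMSO wells for no effect and 5 µM unlabelled arrestin peptide for full effect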
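Measured by: flow cytometry, FL1 (488/535 nm); Material: AP2 appendage R879A on GSH beads; Evaluation: percent response; Timing: pre-incubation 12 min, peptide binding 1 h, room temperature; Also added: 50 nM FITC-arrestin peptide; Medium: PBS with 0.05% Tween 20 and 0.1% BSA.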
MEKK2 mut-MEK5 – MEK5 binding signal on mutant MEKK2 PB1, primary screen, biochemical, multiplex bead flow cytometry, Alexa488-MEK5; Alexa488-MEK5 binding to MEKK2 mutant; actives 0.35% (n = 290,000); percent response, % at 10 µM; in the data active = percent response above about 24%, passing the limit was not always enough
Arr AP2 CP1 – inhibitors of arrestin peptide binding to AP2, confirmation, biochemical, cherry pick 1, flow cytometry beads; shares compounds with Arrestin-AP2 inh; actives 2% (n = 1,300); inhibition, % at 10 µM; GST-AP2 beads, FITC arrestin peptide binding; GST-fused beta2-adaptin appendage, R879A mutant;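 active = inhibition above a set limit, roughly 3 SD of non-fluorescent compound noise, cut at about 38% in these data; inactive = inhibition at or below that limit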;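 note: loss of bead fluorescence from 50 nM FITC arrestin peptide bound to appendage; 0% = negative control wells and 100% = excess unlabelled arrestin peptide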
Target sequence (P63010 whole entry, looked up, the tested form may be a part, one chain of several): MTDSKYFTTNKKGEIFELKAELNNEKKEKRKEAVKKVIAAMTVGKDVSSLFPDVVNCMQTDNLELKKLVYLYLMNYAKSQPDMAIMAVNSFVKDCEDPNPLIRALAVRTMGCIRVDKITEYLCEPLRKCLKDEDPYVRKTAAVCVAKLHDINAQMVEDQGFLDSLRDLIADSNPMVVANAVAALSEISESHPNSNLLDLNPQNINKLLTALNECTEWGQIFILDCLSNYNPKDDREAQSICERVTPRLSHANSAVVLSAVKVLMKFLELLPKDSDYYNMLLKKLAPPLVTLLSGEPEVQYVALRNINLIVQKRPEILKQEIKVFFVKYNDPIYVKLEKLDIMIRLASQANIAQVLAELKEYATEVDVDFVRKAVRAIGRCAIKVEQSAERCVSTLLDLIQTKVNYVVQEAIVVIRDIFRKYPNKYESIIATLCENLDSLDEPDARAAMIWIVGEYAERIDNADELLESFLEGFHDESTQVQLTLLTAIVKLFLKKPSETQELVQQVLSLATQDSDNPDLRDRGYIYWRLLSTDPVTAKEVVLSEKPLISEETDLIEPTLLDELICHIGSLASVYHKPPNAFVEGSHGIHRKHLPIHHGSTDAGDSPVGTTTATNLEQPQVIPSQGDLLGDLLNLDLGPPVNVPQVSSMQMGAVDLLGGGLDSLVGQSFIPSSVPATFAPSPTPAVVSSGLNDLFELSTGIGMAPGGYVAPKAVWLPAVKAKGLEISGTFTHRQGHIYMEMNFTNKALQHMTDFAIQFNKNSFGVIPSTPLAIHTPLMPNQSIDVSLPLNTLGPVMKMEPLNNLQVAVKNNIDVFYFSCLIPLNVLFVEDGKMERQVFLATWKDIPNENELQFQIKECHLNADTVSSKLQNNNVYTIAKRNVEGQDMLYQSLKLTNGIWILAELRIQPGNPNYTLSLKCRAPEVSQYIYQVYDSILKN
GST GSH counter – GST-fluorescein capture on glutathione beads, confirmation, artefact control for arrestin-AP2 inhibitor project, biochemical, cherry pick 1, flow cytometry; shares compounds with Arrestin-AP2 inh; GST-fluorescein binding to GSH beads, fluorescence, counter-screen; inhibition, % at 10 µM; actives 2% (n = 1,300); AID 588338, 2011;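 active = inhibition above 50%, about 3 SD of the inhibition seen with non-fluorescent compounds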;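 note: fluorescein maleimide labelled GST captured on 4 micron glutathione beads; higher means more loss of bead fluorescence from quenching or blocked binding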
Active calls of the source: *. In the library only some 2.3% were active in any assay of this set; here they are far more common.

For Cc1ccc(S(=O)(=O)N2CCOCC2)cc1C(=O)OC(C)C(=O)c1ccccc1 (configuration not stated) the results were Arrestin-AP2 inh 7.
Screening COCC(C)NCc1cccc2ccccc12 (configuration not stated) returned MEKK3 PB1 HTS 96, MEKK2wt PB1 HTS 82, Arrestin-AP2 inh -18 and MEKK2 mut-MEK5 -13.
For CCOC(=O)C1(Cc2cccc(Cl)c2)CCCN(C(=O)CN2C(=O)CSC2=O)C1 (configuration not stated) the results were MEKK3 PB1 HTS 104, MEKK2wt PB1 HTS 104, Arrestin-AP2 inh 62*, MEKK2 mut-MEK5 2, Arr AP2 CP1 -7 and GST GSH counter -6.
`CCSc1nc(N2CCOCC2)c2c(c1C#N)CC(C)(C)N(C)C2` gave MEKK3 PB1 HTS 102, MEKK2wt PB1 HTS 103, Arrestin-AP2 inh 54*, MEKK2 mut-MEK5 4, Arr AP2 CP1 -15 and GST GSH counter -6.
For COc1ccc(NS(=O)(=O)c2ccc(F)c(Cl)c2)cn1 the results were MEKK3 PB1 HTS 99, MEKK2wt PB1 HTS 93, Arrestin-AP2 inh 16 and MEKK2 mut-MEK5 -3.
Screening Cn1[nH]c(C(F)(F)F)cc1=O returned MEKK3 PB1 HTS 106, MEKK2wt PB1 HTS 101, Arrestin-AP2 inh 0 and MEKK2 mut-MEK5 0.
Screening CC(C)(C)C(=O)CSc1ccc(S(=O)(=O)N2CCN(Cc3ccccc3)CC2)cn1 returned Arrestin-AP2 inh 34.
`O=C1c2ccccc2N2C(=O)c3ccccc3[C@H]2N1c1ccccc1` gave MEKK3 PB1 HTS 107, MEKK2wt PB1 HTS 105, Arrestin-AP2 inh -4 and MEKK2 mut-MEK5 16.
Cn1c(N)c(C(=O)COC(=O)c2ccccc2C(F)(F)F)c(=O)n(C)c1=O was read as Arrestin-AP2 inh -10, Arr AP2 CP1 -3 and GST GSH counter -3.
COc1ccccc1NS(=O)(=O)c1cccc(NC(=O)C2CC(=O)N(Cc3ccccc3)C2)c1 (configuration not stated) was read as MEKK3 PB1 HTS 101, MEKK2wt PB1 HTS 99, Arrestin-AP2 inh 60*, MEKK2 mut-MEK5 -5, Arr AP2 CP1 -3 and GST GSH counter -12.
Screening CC(C(=O)N1CCc2ccccc21)N(C)CC(=O)Nc1cccc(F)c1 (configuration not stated) returned Arrestin-AP2 inh 22.
Screening CC(OC(=O)c1cccc(S(=O)(=O)N(C)C)c1)C(=O)NCC(=O)Nc1ccc(F)c(F)c1F (configuration not stated) returned Arrestin-AP2 inh 12.
`CCO/C(=C/c1sc2ccc(OC)cc2[n+]1CCCS(=O)(=O)[O-])CC` gave MEKK3 PB1 HTS 98, MEKK2wt PB1 HTS 99, Arrestin-AP2 inh -1 and MEKK2 mut-MEK5 1.
CC(=O)c1ccc(NC(=O)CSc2ccc(-c3ccc(-n4cccn4)cc3)nn2)cc1 was read as Arrestin-AP2 inh -6.
Screening Cc1ccc(C(=O)Nc2cc3c(cc2N2CCCCC2)n(C)c(=O)n3C)cc1 returned MEKK3 PB1 HTS 105, MEKK2wt PB1 HTS 103, Arrestin-AP2 inh -1, MEKK2 mut-MEK5 2, Arr AP2 CP1 4 and GST GSH counter 3.
`CC/C(=N\NC(=S)NC(C)C)c1ccc(OC)c(OC)c1` gave MEKK3 PB1 HTS 102, MEKK2wt PB1 HTS 102, Arrestin-AP2 inh 56*, MEKK2 mut-MEK5 0, Arr AP2 CP1 2 and GST GSH counter -3.
For CCOc1ccc(Cc2noc3c2C(=O)CC(C)(C)C3)cc1OCC the results were MEKK3 PB1 HTS 98, MEKK2wt PB1 HTS 93, Arrestin-AP2 inh 57*, MEKK2 mut-MEK5 -6, Arr AP2 CP1 9 and GST GSH counter -4.
`Cn1c(N)c(C(=O)COC(=O)c2ccccn2)c(=O)n(C)c1=O` gave MEKK3 PB1 HTS 100, MEKK2wt PB1 HTS 93, Arrestin-AP2 inh -4, MEKK2 mut-MEK5 -3, Arr AP2 CP1 13 and GST GSH counter -3.
`COc1ccc(-c2nnc(SCC(=O)NC(=O)Cc3ccccc3)n2C)cc1` gave Arrestin-AP2 inh 11.
`O=C(NCc1nnc2c(C(F)(F)F)cc(Cl)cn12)c1cccs1` gave MEKK3 PB1 HTS 99, MEKK2wt PB1 HTS 99, Arrestin-AP2 inh 56*, MEKK2 mut-MEK5 -4, Arr AP2 CP1 14 and GST GSH counter -2.
CCN(C(=O)COC(=O)c1cc(-c2ccc3cc(OC)ccc3c2)nc2ccccc12)C1CCS(=O)(=O)C1 (configuration not stated) was read as MEKK3 PB1 HTS 98, MEKK2wt PB1 HTS 95 and MEKK2 mut-MEK5 -2.
COc1ccc(NC(=O)CC(C)=O)c(OC)c1 was read as MEKK3 PB1 HTS 97, MEKK2wt PB1 HTS 93, Arrestin-AP2 inh -1, MEKK2 mut-MEK5 3, Arr AP2 CP1 6 and GST GSH counter -3.
Screening COc1ccc(C(=O)NC(=S)N2CCN(c3ccccc3O)CC2)cc1 returned Arrestin-AP2 inh -28.
CCOC(=O)c1c(-c2ncc(C(F)(F)F)cc2Cl)noc1C was read as MEKK3 PB1 HTS 96, MEKK2wt PB1 HTS 100, Arrestin-AP2 inh 10 and MEKK2 mut-MEK5 -5.
`COc1ccc(/C=N/NC(=O)c2ccncc2)cc1OC` gave MEKK3 PB1 HTS 100, MEKK2wt PB1 HTS 96, Arrestin-AP2 inh 6 and MEKK2 mut-MEK5 -4.
Screening O=C(CCNC(=O)c1ccc(Cl)cc1)NCc1ccco1 returned Arrestin-AP2 inh 2.
Screening COc1ccc(NC(=O)Nc2ccc3c(c2)OCO3)c(C)c1 returned MEKK3 PB1 HTS 96, MEKK2wt PB1 HTS 97, Arrestin-AP2 inh 47 and MEKK2 mut-MEK5 -3.
Screening C=CCn1c(=O)c2c3c(sc2n2c(Nc4ccc(OC)cc4)nnc12)CCCC3 returned MEKK3 PB1 HTS 99, MEKK2wt PB1 HTS 99, Arrestin-AP2 inh -2 and MEKK2 mut-MEK5 0.
